# High-throughput results deposited in PubChem by Broad Institute.
# FN deposition inh = fibronectin deposition inhibition. 350,000 compounds, 0.086% hits. AH1F fibroblasts, Alexa488-fibronectin deposition fluorescence, overnight. inhibition, % at 12.6 µM;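 active = mean inhibition across replicates of 30% or more, regardless of how many single replicates reach that level; inconclusive = mean under 30% yet at least half of replicates reach 30%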;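 note: positive control wells lacked labelled fibronectin entirely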
#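 material = AH1F fibroblast monolayer depositing Alexa488-labelled fibronectin into matrix | amount = 10000 AH1F cells/well | buffer or medium = DMEM plus 2% serum, read in PBS | incubation = 1 h cell adhesion before compound, then overnight fibronectin incubation | detection = fluorescence at 485 nm excitation, 525 nm emission | evaluation = percent inhibition as loss of matrix-bound fibronectin fluorescence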
# PGC1a acetyl inh = lowers PGC1a acetylation signal in U2OS cells; AlphaScreen anti-acetyl-lysine; with virally co-expressed GCN5 acetyltransferase; inhibition, % at 15.6 µM; 350,000 compounds, 0.17% hits; AID 651687;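 active = every replicate shows inhibition of at least 40%; inconclusive = mean inhibition at least 40% but some replicate below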;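 note: 0% = neutral control wells and 100% = positive control wells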
# PglD DTNB = inhibitors of Campylobacter jejuni PglD acetyltransferase. 360,000 compounds, 0.098% hits. inhibition, % at 12.5 µM. purified PglD enzyme, DTNB colorimetric CoA detection; in the data active = inhibition above about 16%, passing the limit was not always enough; inconclusive = no clear call, values can overlap the other calls
# DENV2 CPE rescue = protects cells from dengue virus 2 cytopathic effect; 350,000 compounds, 1.7% hits; DENV2-infected cells, cytopathic effect rescue, plate reader; AID 651640; CPE inhibition, % at 9.99 µM; in the data active = CPE inhibition above about 20%, passing the limit was not always enough; inconclusive = no clear call, values can overlap the other calls; tested in BHK-21 cells;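 note: 0% = median of neutral control wells and 100% = median of positive control wells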
# rRNA inh HTS = inhibits bacterial ribosomal RNA function over humanized ribosomes; E. coli WT GFP vs humanized-ribosome RFP mutants, fluorescence, 24 h; hits give low values; DMSO median 0, no signal -100; GFP signal change (wild-type ribosome), % (no concentration beside the values); 350,000 compounds, 1.6% hits; AID 720706;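 active = significant combined selectivity score with lowered wild-type GFP, culture density cut under 30%, mutant RFP and density less affected; inactive = any of these conditions unmet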
# HIV Env fusion = inhibitors of HIV Env-mediated cell fusion; HeLa-JRFL Env/CEM21 cell fusion, luciferase; inhibition, % at 12.3 µM; 360,000 compounds, 1.1% hits;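 active = mean replicate inhibition score of at least 50 and every replicate individually at or above 50; inconclusive = only one of the two criteria met; inactive = mean below 50 and not all replicates reaching 50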;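 note: 0% = plate neutral controls and 100% = maraviroc near 300 nM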
# * hit, by the source's call; i = inactive; ? = inconclusive; . = not tested or not shown; ! = a repeat was not active; [ ] = remark or other dose. Most compounds without a hit are left out; they make up all but 3.5% or so of the library.
SMILES,FN deposition inh,PGC1a acetyl inh,PglD DTNB,DENV2 CPE rescue,rRNA inh HTS,HIV Env fusion
COc1c(OC(C)=O)ccc(/C=C/c2ccc3cccc(OC)c3n2)c1[N+](=O)[O-],5.0,.,.,.,.,-6.5
COc1ccccc1-c1ccc(C2[C@@H]3CN(S(=O)(=O)c4ccccc4OC)C[C@H]2N3)cc1 (stereo not given in full),-4.5,10.5,.,3.1,-4.2,.
CCCN1C[C@@H](C)[C@H](OC)CN(C)C(=O)c2cc(NC(=O)c3ccccc3F)ccc2OC[C@@H]1C,5.1,-11.2,-2.1,?,2.9,16.1[16.7 µM]
O=C(Cc1ccccn1)N[C@@H]1CC[C@@H](CCNC(=O)c2cc(Cl)cc(Cl)c2)O[C@H]1CO,-5.6,6.9,-1.8,3.7,-4.1,-9.4[16.7 µM]
c1ccc(CCc2nn3c(Cn4cnc5ccccc54)nnc3s2)cc1,.,.,.,-1.2,-24.1*,.
Cc1ccc(NC(=O)Nc2ccc3c(c2)C(=O)N(C)[C@@H]2CC[C@H](CC(=O)O)O[C@@H]2CO3)cc1,7.6,-8.5,1.8,-7.8,-0.8,4.7[16.7 µM]
Cc1cccc2cc(CN(CC3CCCO3)S(=O)(=O)c3ccccc3)c(=O)[nH]c12 (stereo not given),-16.6,-7.1,0.7,0.9,-24.3*,7.4
Cc1ccc(S(=O)(=O)N(C)C[C@H]2Oc3cc(C4=CCCC4)ccc3S(=O)(=O)N([C@H](C)CO)C[C@H]2C)cc1,.,4.9,2.4,.,-0.2,60.2*[16.7 µM]
Cc1cc(O)c(N=Nc2ccc(C(=O)O)cc2)cc1C,-9.4,50.1*,-2.5,-0.3,0.7,-163.6
CCNC(=O)Nc1ccc2c(c1)C(=O)N(C)[C@H]1CC[C@@H](CC(=O)NCc3ccccc3F)O[C@H]1CO2,-61.2,3.4,-0.2,-3.9,-3.6,7.9[16.7 µM]
Cc1noc(C)c1NC(=O)Nc1ccc2c(c1)C(=O)N([C@@H](C)CO)C[C@H](C)[C@H](CN(C)Cc1ccccc1)O2,.,.,-2.1,23.2*,3.2,0.3[16.7 µM]
CC(C)CC1C(=O)N(Cc2cn(Cc3ccco3)nn2)CCS(=O)(=O)N1Cc1ccc(-c2cccc(CO)c2)cc1 (stereo not given),3.0,-20.6,-0.2,14.4,3.0,.
CCOC(=O)c1cnc2ccc(C(=O)OC)cc2c1NCCCN1CCOCC1,2.9,-2.2,-3.0,-5.6,-20.9,-7.3
COCCNC(=O)C[C@H]1CC[C@H]2[C@@H](COC[C@@H](O)CN2S(=O)(=O)c2ccccc2C)O1,-4.5,1.6,0.6,-11.4,-3.6,.
O=C(Nc1ccccc1Cl)N1C[C@H]2[C@@H](c3ccccc31)[C@H](CO)N2Cc1ccccc1,.,-12.2,-1.1,-6.7,-23.1*,.
O=c1oc(-c2ccccc2F)nc2scc(-c3ccccc3)c12,-4.1,6.0,-1.4,-2.6,.,63.9*
Cc1onc(-c2ccccc2Cl)c1C(=O)Nc1nn[nH]n1,.,-10.7,-1.3,2.9,-30.9*,.
COc1ccc(Cl)cc1NC(=O)N1CCN(c2ccccc2OC)CC1,10.3,2.4,5.0,-0.2,-30.5*,2.6
COc1cc(OC)cc(-c2cc3nc(C)c(CCC(=O)O)c(C)n3n2)c1,0.4,1.9,-1.2,-2.0,-9.4,72.8*
COc1ccc(Cl)cc1NC(=S)NNC(=O)c1cccnc1,-8.0,3.1,.,-6.0,1.4,19.4
COc1ccc(-c2sc(Nc3ccccc3)n[n+]2-c2ccccc2)cc1Br,2.2,-2.4,7.7,.,3.6,-35.6
O=C(C[C@H]1C=C[C@@H](NC(=O)Nc2ccc(C(F)(F)F)cc2)[C@@H](CO)O1)NCc1ccccn1,-2.4,6.4,.,20.1*,-3.1,.
O=C(C1=C[C@H](C2CC2)C[C@H](OCc2ccc(CO)cc2)O1)N1CCCCCCC1,.,-8.8,.,-8.9,.,8.2[16.7 µM]
O=C(NCc1ccc(F)cc1)[C@H]1[C@H](CO)[C@H]2Cn3c(cccc3=O)[C@@H]1N2CC1CC1,.,.,-0.1,-1.0,0.8,.
Cn1cnc(S(=O)(=O)N2CC[C@@H]3[C@H](CO)Nc4ccc(-c5ccccc5)cc4[C@@H]32)c1,-0.5,2.1,-3.9,7.7,-4.3,.
SMILES,FN deposition inh,PGC1a acetyl inh,PglD DTNB,DENV2 CPE rescue,rRNA inh HTS,HIV Env fusion
CC(C)NC(=O)Nc1ccc2c(c1)C(=O)N([C@H](C)CO)C[C@@H](C)[C@@H](CN(C)Cc1ccc3c(c1)OCO3)O2,-0.7,-22.0,3.5,-1.8,2.4,.
O=C(C[C@@H]1CC[C@H]2[C@@H](COC[C@@H](O)CN2Cc2ccc3c(c2)OCO3)O1)N1CCOCC1,-5.7,-0.5,-1.9,29.8*,-0.1,.
CN1CCCCN2[C@H](CO)[C@@H](c3ccc(-c4ccc(F)cc4)cc3)[C@@H]2C1,-4.2,6.4,1.9,60.8*,-1.6,.
O=C(Nc1cc(Cl)ccc1-n1cncn1)c1ccc([N+](=O)[O-])o1,-10.2,.,-0.8,-4.3,-21.3*,8.9
CCCOc1ccc(C(=O)NNC(=S)NC(=O)CC)cc1,.,3.0,-4.5,.,.,60.0*
O=C(O)COc1ccc(/C=C2/SC(=S)N(Cc3ccccc3)C2=O)cc1,0.2,71.6*,-9.7,-2.5,-31.5,0.7
COc1cccc(-c2ccc3c(c2)[C@H]2[C@H](CCN2S(=O)(=O)c2cn(C)cn2)[C@H](CO)N3)c1,-3.7,-1.8,-1.3,-4.2,-7.5,.
CCOC(=O)C1=C(CSc2nc3ccccc3s2)NC(=O)NC1c1ccc(OC)cc1 (stereo not given),2.3,1.8,.,.,.,73.1*
CCCC(=O)Nc1ccc2c(c1)C(=O)N(C)[C@H]1CC[C@H](CC(=O)NCCCN(C)C)O[C@@H]1CO2,-5.0,0.8,3.7,60.7*,3.5,-5.4[16.7 µM]
CCCNC(=O)N1[C@@H]2c3ccc(-c4ccc(OC)cc4)c(=O)n3C[C@H]1[C@H](CO)[C@H]2C(=O)NC1CCC1,0.2,.,-3.7,-10.0,-2.2,.
COc1ccccc1N(C)S(=O)(=O)c1ccc(Cl)c(C(=O)NNC(=O)c2ccccc2O)c1,5.8,9.8,-3.5,-4.9,-26.6,-2.4
C=CCN([C@@H](CC(C)C)C(=O)OC)S(=O)(=O)N(CC=C)[C@@H](CC(C)C)C(=O)OC,-3.3,.,4.7,-6.6,5.9,80.7*
O=C(C[C@@H]1C=C[C@@H](NC(=O)C2CCOCC2)[C@H](CO)O1)NCc1ccncc1,2.5,-8.2,-0.9,-6.2,-0.3,-19.1[16.7 µM]
Cc1nc(NCCc2ccccc2)c2nnn(Cc3ccccc3Cl)c2n1,-3.6,?,-6.1,-7.9,-4.1,-16.1
CCS(=O)(=O)N1CCC2(CC1)CN(C(=O)c1ccc(F)cc1)[C@H](CO)c1c2c2ccc(OC)cc2n1C,.,-7.8,.,3.4,-0.4,.
CC=Cc1ccc2n(c1=O)C[C@@H]1[C@@H](CO)[C@H](C(=O)N[C@@H](C)c3ccccc3)[C@H]2N1CC1CC1 (mixture of isomers),.,.,13.4,4.6,0.3,.
COc1cc(/C=C/C(=O)OCC(=O)NCCCc2ccccc2)cc(OC)c1OC,0.4,-8.0,2.4,12.5,-18.4*,-3.7
